Data as given in ChEMBL document CHEMBL1127846, “Influence of amine substituents on 5-HT2A versus 5-HT2C binding of phenylalkyl- and indolylalkylamines” (J Med Chem, 1994).

Experiments:
[1] = The compound evaluated for its receptor selectivity 5-HT2C receptors versus [125I]- DOI- labeled receptors
[2] = Receptor selectivity [3H]- ketanserin-labeled receptors versus [125I]- DOI-labeled receptors.
[3] = biological target: T1, 5-hydroxytryptamine receptor 2C (Rattus norvegicus, UniProt P08909); experiment: Affinity against 5-hydroxytryptamine 2C receptor in J1 cells transfected with the rat 5-HT2C gene labeled with [3H]mesulergine.; format: cell-based
T1 sequence (P08909 whole entry): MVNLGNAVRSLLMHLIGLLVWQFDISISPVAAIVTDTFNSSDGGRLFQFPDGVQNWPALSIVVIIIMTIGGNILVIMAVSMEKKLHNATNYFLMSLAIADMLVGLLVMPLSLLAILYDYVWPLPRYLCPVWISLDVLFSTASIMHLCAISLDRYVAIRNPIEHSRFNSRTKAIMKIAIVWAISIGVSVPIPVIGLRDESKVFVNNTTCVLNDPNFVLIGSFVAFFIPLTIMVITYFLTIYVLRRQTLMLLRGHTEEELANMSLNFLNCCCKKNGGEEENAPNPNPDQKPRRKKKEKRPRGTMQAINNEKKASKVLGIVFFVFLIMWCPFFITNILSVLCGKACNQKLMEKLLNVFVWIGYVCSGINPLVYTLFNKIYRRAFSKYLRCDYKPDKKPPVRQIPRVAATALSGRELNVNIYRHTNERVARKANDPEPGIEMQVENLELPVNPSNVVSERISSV
Procedure, shortened: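 Homogenates of J1 cells carrying the rat 5-HT1C (5-HT2C) gene, labeled with [3H]mesulergine. Competing drug and radioligand incubated at 37 °C for 30 min, then filtered through glass-fiber filters and counted by liquid scintillation. Ki given as mean and SEM of at least two experiments, each done in triplicate.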

[4] = biological target: T2, 5-hydroxytryptamine receptor 2A (Homo sapiens, UniProt P28223); experiment: Affinity against 5-hydroxytryptamine 2A receptor (K) labeled with [3H]ketanserin.
[5] = biological target: T2, 5-hydroxytryptamine receptor 2A; experiment: Affinity against 5-hydroxytryptamine 2A receptor (D) labeled with [125I]DOI.
[6] = The compound evaluated for its receptor selectivity at [125I]- DOI- labeled receptors versus [3H]- ketanserin- labeled receptors,
Procedure, shortened: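 […] 5-HT2A receptors expressed in transfected GF6 cells, labeled in separate assays with [3H]ketanserin or [125I]DOI. Homogenates were incubated with radioligand and competing drug for 30 min at 37 °C, then filtered through glass-fiber filters and counted by liquid scintillation. Ki values are the mean and SEM of at least two experiments, each run in triplicate.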

T2 sequence (P28223 whole entry): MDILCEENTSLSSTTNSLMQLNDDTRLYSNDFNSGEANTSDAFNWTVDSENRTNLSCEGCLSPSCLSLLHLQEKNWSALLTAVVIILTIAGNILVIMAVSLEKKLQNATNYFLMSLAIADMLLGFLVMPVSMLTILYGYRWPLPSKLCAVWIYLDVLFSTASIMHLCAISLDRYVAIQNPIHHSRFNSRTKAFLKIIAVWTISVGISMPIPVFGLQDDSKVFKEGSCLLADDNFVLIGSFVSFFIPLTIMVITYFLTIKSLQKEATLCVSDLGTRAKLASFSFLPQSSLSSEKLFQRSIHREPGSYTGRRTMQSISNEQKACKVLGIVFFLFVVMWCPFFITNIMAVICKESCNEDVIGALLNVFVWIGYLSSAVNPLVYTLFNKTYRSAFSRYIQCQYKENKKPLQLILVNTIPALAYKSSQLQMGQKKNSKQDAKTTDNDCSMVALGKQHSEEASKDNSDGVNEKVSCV

Row | SMILES | Ratio [1] | Ratio [2] | Ki [3] | Ki [4] | Ki [5] | Ratio [6]
1 | CCNCCc1cc(OC)c(Br)cc1OC | 48 | 8 | 1930 nM | 330 nM | 40 nM | –
2 | COc1ccc2[nH]cc(CCNCc3ccccc3)c2c1 | 70 | 10 | 370 nM | 55 nM | 5.3 nM | –
3 | COc1ccc2[nH]cc(CCNCCCc3ccccc3)c2c1 | 16 | 5 | 165 nM | 50 nM | 10 nM | –
4 | COc1ccc2[nH]cc(CCNCc3ccc([N+](=O)[O-])cc3)c2c1 | 70 | 30 | 9970 nM | 4260 nM | 140 nM | –
5 | COc1cc(CCNCCCc2ccccc2)c(OC)cc1Br | 13 | 4 | 310 nM | 84 nM | 23 nM | –
6 | COc1ccc2[nH]cc(CCN3CCCCC3)c2c1 | – | – | > 10000 nM | 160 nM | 230 nM | –
7 | COc1ccc2[nH]cc(CCNCCCCc3ccccc3)c2c1 | 115 | 2 | 1500 nM | 22 nM | 13 nM | –
8 | COc1cc(CCN)c(OC)cc1Br | – | – | – | 34 nM | 1 nM | –
9 | COc1cc(CCNCc2ccc(C)cc2)c(OC)cc1Br | 16 | 2 | 225 nM | 23 nM | 14 nM | –
10 | CNCCc1c[nH]c2ccc(OC)cc12 | – | – | 840 nM | 450 nM | 4.1 nM | 110
11 | COc1ccc2[nH]cc(CCNCc3ccc(Cl)cc3)c2c1 | 42 | 5 | 4390 nM | 565 nM | 105 nM | –
12 | COc1cc(CCN2CCCCC2)c(OC)cc1Br | 16 | 6 | 2530 nM | 895 nM | 154 nM | –
13 | CNCCc1cc(OC)c(Br)cc1OC | 34 | 130 | 100 nM | 380 nM | 2.9 nM | –
14 | COc1cc(CCNCCCCc2ccccc2)c(OC)cc1Br | 26 | 4 | 695 nM | 100 nM | 27 nM | –
15 | COc1cc(CCNCc2ccc(N)cc2)c(OC)cc1Br | 64 | 3 | 1020 nM | 50 nM | 16 nM | –
16 | COc1cc(CCNCc2ccc(Br)cc2)c(OC)cc1Br | 120 | 4 | 48 nM | 1.6 nM | 0.4 nM | –
17 | COc1ccc(CNCCc2cc(OC)c(Br)cc2OC)cc1 | 17 | 1 | 215 nM | 16 nM | 13 nM | –
18 | COc1ccc(CNCCc2c[nH]c3ccc(OC)cc23)cc1 | 74 | 6 | 1180 nM | 100 nM | 16 nM | –
19 | COc1cc(CCNCc2ccc(Cl)cc2)c(OC)cc1Br | 48 | 7 | 715 nM | 110 nM | 15 nM | –
20 | COc1ccc2[nH]cc(CCNCc3ccc(N)cc3)c2c1 | 64 | 5 | 6700 nM | 475 nM | 105 nM | –
21 | COc1cc(CCNCc2ccc(I)cc2)c(OC)cc1Br | 410 | 55 | 165 nM | 22 nM | 0.4 nM | –
22 | COc1ccc2[nH]cc(CCNCc3ccc(F)cc3)c2c1 | 88 | 10 | 3530 nM | 480 nM | 40 nM | –
23 | COc1cc(CCNCc2ccc(F)cc2)c(OC)cc1Br | 80 | 7 | 360 nM | 30 nM | 3.4 nM | –
24 | COc1ccc2[nH]cc(CCNCc3ccc(C)cc3)c2c1 | 40 | 4 | 1230 nM | 110 nM | 30 nM | –
25 | COc1ccc2[nH]cc(CCNCc3ccc(I)cc3)c2c1 | 15 | 3 | 1770 nM | 400 nM | 120 nM | –
26 | COc1ccc2[nH]cc(CCNCc3ccc(Br)cc3)c2c1 | 1000 | 52 | 100 nM | 5.2 nM | 0.1 nM | –
27 | COc1cc(CCN(C)C)c(OC)cc1Br | 30 | 26 | 480 nM | 420 nM | 16 nM | –
28 | COc1cc(CCNCc2ccc([N+](=O)[O-])cc2)c(OC)cc1Br | 21 | 5 | 1220 nM | 290 nM | 58 nM | –
29 | CCNCCc1c[nH]c2ccc(OC)cc12 | – | – | 2680 nM | 930 nM | 7.2 nM | 130
30 | COc1cc(CCNCc2ccccc2)c(OC)cc1Br | 300 | 53 | 90 nM | 16 nM | 0.3 nM | –
